ChEMBL document CHEMBL1131800, “Novel carbonic anhydrase isozymes I, II and IV activators incorporating sulfonyl-histamino moieties” (Bioorg Med Chem Lett, 1999)

Tests used:
[1] = biological target: Carbonic anhydrase 2 (Homo sapiens) (UniProt P00918); assay: In vitro binding affinity against human carbonic anhydrase II (hCA-II human cloned isozyme).
Summary of the method: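 Human cloned CA II (3.5 nM) preincubated 10 min at room temperature with activator, then esterase assay following 4-nitrophenolate formation (ε 18,400 M-1·cm-1) at pH 7.40. Nonenzymatic hydrolysis was subtracted. Activator was diluted in water from a 1 mM stock down to 0.1 nM. Activation constant Ka is the mean of at least three determinations.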

[2] = biological target: T1, Carbonic anhydrase 4 (Bos taurus) (UniProt Q95323); assay: In vitro […] activity against bovine carbonic anhydrase IV (bCA IV) purified from lung microsomes.
T1 sequence (whole entry): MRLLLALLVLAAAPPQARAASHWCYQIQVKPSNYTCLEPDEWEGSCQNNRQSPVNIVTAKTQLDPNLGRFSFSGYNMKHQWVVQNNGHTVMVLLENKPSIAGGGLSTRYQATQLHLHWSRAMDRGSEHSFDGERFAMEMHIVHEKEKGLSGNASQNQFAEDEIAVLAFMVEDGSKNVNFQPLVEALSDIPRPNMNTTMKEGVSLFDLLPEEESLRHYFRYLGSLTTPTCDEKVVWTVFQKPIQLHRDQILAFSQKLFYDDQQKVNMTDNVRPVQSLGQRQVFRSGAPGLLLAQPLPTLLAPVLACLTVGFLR
Summary of the method: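 Bovine lung microsomal CA IV (31 nM) was preincubated 10 min at room temperature with activator, then assayed by the esterase method. 4-Nitrophenolate formation was measured at pH 7.40 (ε 18,400 M-1·cm-1), minus the uncatalysed rate. Activator came from a 1 mM aqueous stock diluted to 0.1 nM. Ka is the mean of ≥3 runs.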

[3] = biological target: Carbonic anhydrase 1 (Homo sapiens) (UniProt P00915); assay: In vitro binding affinity against human carbonic anhydrase I (hCA-I human cloned isozyme).
Chain of Carbonic anhydrase 1 (Homo sapiens) (P00915 2-261 limits assumed): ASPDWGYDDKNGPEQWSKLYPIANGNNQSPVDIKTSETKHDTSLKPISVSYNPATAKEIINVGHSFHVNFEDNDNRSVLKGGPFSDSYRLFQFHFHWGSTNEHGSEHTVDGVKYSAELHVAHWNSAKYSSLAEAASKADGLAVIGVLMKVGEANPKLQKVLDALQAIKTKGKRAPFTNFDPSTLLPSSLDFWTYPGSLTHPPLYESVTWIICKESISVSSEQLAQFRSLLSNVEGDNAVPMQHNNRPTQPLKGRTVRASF
Summary of the method: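 Human cloned CA I (12 nM) preincubated 10 min at room temperature with activator, then esterase assay on 4-nitrophenyl ester hydrolysis. Read-out was 4-nitrophenolate (ε 18,400 M-1·cm-1) at pH 7.40, with nonenzymatic rate subtracted. Activator stock was 1 mM in distilled-deionized water, diluted down to 0.1 nM. Ka is the mean of ≥3 determinations.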

Row | SMILES | Ka [1] [µM] | Ka [2] [µM] | Ka [3] [µM]
1 | Cc1ccccc1S(=O)(=O)NC(=O)NCCc1c[nH]cn1 | 0.15 | 0.03 | 0.006
2 | O=C(O)c1cccc(S(=O)(=O)NCCc2c[nH]cn2)c1 | 0.5 | 0.07 | 0.05
3 | Cc1ccc(S(=O)(=O)NC(=O)NCCc2c[nH]cn2)cc1 | 0.1 | 0.02 | 0.005
4 | O=C(O)c1ccccc1S(=O)(=O)NCCc1c[nH]cn1 | 1.2 | 0.12 | 0.06
5 | CC1(C)C2CCC1(CS(=O)(=O)NCCc1c[nH]cn1)C(=O)C2 (stereo unspecified) | 15 | 5.4 | 0.17
6 | O=C(NCCc1c[nH]cn1)NS(=O)(=O)c1ccc(F)cc1 | 0.09 | 0.02 | 0.004
7 | O=S(=O)(NCCc1c[nH]cn1)c1ccc2ccccc2c1 | 9 | 3.5 | 0.24
8 | O=C(O)c1ccc(S(=O)(=O)NCCc2c[nH]cn2)cc1 | 0.8 | 0.1 | 0.06
9 | O=S(=O)(NCCc1c[nH]cn1)C(F)(F)C(F)(F)C(F)(F)C(F)(F)C(F)(F)C(F)(F)C(F)(F)C(F)(F)F | 0.5 | 0.03 | 0.007
10 | CN(C)c1cccc2c(S(=O)(=O)NCCc3c[nH]cn3)cccc12 | 9 | 3.2 | 0.28
11 | O=S(=O)(NCCc1c[nH]cn1)c1cccc2ccccc12 | 10 | 3.6 | 0.26
12 | O=S(=O)(NCCc1c[nH]cn1)C(Cl)(Cl)Cl | 13 | 3.6 | 0.018
13 | NCCc1c[nH]cn1 | 125 | 41 | 2
14 | CC(=O)Nc1ccc(S(=O)(=O)NCCc2c[nH]cn2)cc1 | 20 | 6 | 0.21
15 | O=S(=O)(Cc1ccccc1)NCCc1c[nH]cn1 | 34 | 5.4 | 0.18
16 | O=C(NCCc1c[nH]cn1)NS(=O)(=O)c1ccc(Cl)cc1 | 0.08 | 0.01 | 0.003

Other lines, results leading:

Row | Ka [1] [µM] | Ka [2] [µM] | Ka [3] [µM] | SMILES
17 | 22 | 6.5 | 0.2 | COc1ccc(S(=O)(=O)NCCc2c[nH]cn2)cc1
18 | 10 | 3 | 0.09 | O=S(=O)(NCCc1c[nH]cn1)c1ccc(Br)cc1
19 | 7 | 0.09 | 0.1 | O=S(=O)(NCCc1c[nH]cn1)c1cc(Cl)cc(Cl)c1O
20 | 30 | 5 | 0.21 | O=S(=O)(NCCc1c[nH]cn1)c1ccccc1
21 | 1.2 | 0.15 | 0.013 | O=S(=O)(NCCc1c[nH]cn1)C(F)(F)F
22 | 6 | 1.4 | 0.12 | O=[N+]([O-])c1ccc(S(=O)(=O)NCCc2c[nH]cn2)cc1Cl
23 | 0.3 | 0.1 | 0.05 | O=C(O)c1c(Br)c(Br)c(Br)c(Br)c1S(=O)(=O)NCCc1c[nH]cn1
24 | 13 | 2.5 | 0.1 | O=S(=O)(NCCc1c[nH]cn1)c1ccc(Cl)cc1
25 | 13 | 5.3 | 0.15 | CN(C)S(=O)(=O)NCCc1c[nH]cn1
26 | 10 | 3.2 | 0.08 | O=S(=O)(NCCc1c[nH]cn1)c1ccc(I)cc1
27 | 10 | 1.8 | 0.14 | O=[N+]([O-])c1ccc(S(=O)(=O)NCCc2c[nH]cn2)cc1
28 | 8 | 1.6 | 0.13 | O=[N+]([O-])c1ccccc1S(=O)(=O)NCCc1c[nH]cn1
29 | 14 | 4.1 | 0.13 | Nc1ccc(S(=O)(=O)NCCc2c[nH]cn2)cc1
30 | 35 | 5.9 | 0.25 | Cc1cc(C)c(S(=O)(=O)NCCc2c[nH]cn2)c(C)c1
31 | 9 | 1.5 | 0.12 | O=[N+]([O-])c1cccc(S(=O)(=O)NCCc2c[nH]cn2)c1
32 | 5 | 1.1 | 0.09 | O=S(=O)(NCCc1c[nH]cn1)c1cccs1
33 | 28 | 7 | 0.24 | Cc1ccc(S(=O)(=O)NCCc2c[nH]cn2)cc1
34 | 0.9 | 0.05 | 0.01 | O=S(=O)(NCCc1c[nH]cn1)C(F)(F)C(F)(F)C(F)(F)C(F)(F)F
35 | 0.1 | 0.04 | 0.006 | O=S(=O)(NCCc1c[nH]cn1)c1c(F)c(F)c(F)c(F)c1F
36 | 5 | 0.1 | 0.08 | O=S(=O)(NCCc1c[nH]cn1)c1cc(Cl)ccc1Cl
37 | 12 | 2.4 | 0.11 | O=S(=O)(NCCc1c[nH]cn1)c1ccc(F)cc1
